The data set concerns CCOC(=O)C1=C[C@@H](OC(CC)CC)[C@H](NC(C)=O)[C@@H](N)C1. The data set can be described thus: Activity of human MDR1-mediated drug permeability expressed in pig LLC-PK1 cells. The class given is cell-based. The procedure, abridged:
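P-gp-transfected LLC-PK1 monolayers; 14C-labelled substrate (0.1 to 10 mM) plus Lucifer yellow added to the apical or basolateral donor side, ± elacridar 1 μM; 37°C, 5% CO2; acceptor sampled at 30 min and 1, 2, 3 h and counted by scintillation; Pe from the 3 h point, not corrected for marker flux; B-to-A/A-to-B ratio; three inserts per condition, mean.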

By Km is commonly meant the concentration of substrate that gives half-maximal velocity. For orientation: Vmax means the rate approached at saturating substrate. Consider “ATP-dependent translocase ABCB1 (Homo sapiens)”, for which the Km amounted to 4.2 mM and the Vmax was 0.000534 µmol/min.

These data come from ChEMBL document CHEMBL1687750, “Nonclinical pharmacokinetics of oseltamivir and oseltamivir carboxylate in the central nervous system” (Antimicrob Agents Chemother, 2009).
